# Laboratory results from ChEMBL document CHEMBL3045048, “Synthesis and antifungal action of new tricyclazole analogues” (2004).
# Active and inactive are the calls of the source. The rule behind the calls is not given here.
# What was measured:
# [1] = system: Pyricularia grisea; test: microbe, parasite or virus in culture; assay type: functional; settings: 120 h, read-out: GI
# [2] = system: Botrytis cinerea; test: Antifungal activity against Botryotinia fuckeliana assessed as anamalous stratification at septa at 200 ug/ml after 5 days by electron microscopy; assay type: functional, organism-based
# [3] = system: Pyricularia grisea; test: microbe, parasite or virus in culture; assay type: functional; settings: 120 h, read-out: GI; remark: listed apart in the source
# [4] = system: Berkeleyomyces basicola; test: microbe, parasite or virus in culture; assay type: functional; settings: 120 h, read-out: GI
# [5] = system: Trichoderma viride; test: microbe, parasite or virus in culture; assay type: functional; settings: 120 h, read-out: GI
# [6] = system: Penicillium crustosum; test: Antifungal activity against Penicillium crustosum assessed as color variation of hyphae at 200 ug/ml after 5 days by electron microscopy; assay type: functional, organism-based
# Method in brief: (§1)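 Mycelium disks (10 mm) from stationary-phase cultures were grown on cellophane over PDA at 26 ± 1 °C to log phase. They were then moved to PDA containing compound at 200 µg mL-1 from DMSO stock (final DMSO 0.1%), with 0.1% DMSO controls. Pigmentation was judged visually and photographically against untreated cultures of the same age.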
# [7] = system: Trichoderma harzianum; test: microbe, parasite or virus in culture; assay type: functional; settings: (Pers.)-Tul, 120 h, read-out: GI
# [8] = system: Alternaria solani; test: microbe, parasite or virus in culture; assay type: functional; settings: 120 h, read-out: GI
# [9] = system: Penicillium crustosum; test: microbe, parasite or virus in culture; assay type: functional; settings: 120 h, read-out: GI
# [10] = system: Pyricularia grisea; test: microbe, parasite or virus in culture; assay type: functional; settings: 120 h, read-out: GI; remark: listed apart in the source
# [11] = system: Penicillium italicum; test: microbe, parasite or virus in culture; assay type: functional; settings: ATCC 48952, 120 h, read-out: GI
# [12] = system: Trichoderma viride; test: microbe, parasite or virus in culture; assay type: functional; settings: 120 h, read-out: GI; remark: listed apart in the source
# [13] = system: Alternaria solani; test: microbe, parasite or virus in culture; assay type: functional; settings: 120 h, read-out: GI; remark: listed apart in the source
# [14] = system: Trichoderma harzianum; test: microbe, parasite or virus in culture; assay type: functional; settings: (Pers.)-Tul, 120 h, read-out: GI; remark: listed apart in the source
# [15] = system: Berkeleyomyces basicola; test: Antifungal activity against Thielaviopsis basicola Went assessed as color variation of hyphae at 200 ug/ml after 5 days by electron microscopy; assay type: functional, organism-based
# Method in brief: as §1
# [16] = system: Botrytis cinerea; test: Antifungal activity against Botryotinia fuckeliana assessed as inhibition of pigmentation of hyphae at 200 ug/ml after 5 days by electron microscopy; assay type: functional, organism-based
# Method in brief: as §1
# [17] = system: Alternaria solani; test: Antifungal activity against Alternaria solani Nees assessed as bleaching of hyphae at 200 ug/ml after 5 days by electron microscopy; assay type: functional, organism-based
# Method in brief: as §1
# [18] = system: Sclerotinia minor; test: Antifungal activity against Sclerotinia minor assessed as color variation of hyphae at 200 ug/ml after 5 days by electron microscopy; assay type: functional, organism-based
# Method in brief: as §1
# [19] = system: Penicillium italicum; test: Antifungal activity against Penicillium italicum ATCC 48952 assessed as color variation of hyphae at 200 ug/ml after 5 days by electron microscopy; assay type: functional, organism-based
# Method in brief: as §1
# [20] = system: Pyricularia grisea; test: microbe, parasite or virus in culture; assay type: functional; settings: 120 h, read-out: GI; remark: listed apart in the source
# [21] = system: Botrytis cinerea; test: microbe, parasite or virus in culture; assay type: functional; settings: 120 h, read-out: GI
# [22] = system: Pyricularia grisea; test: Antifungal activity against Magnaporthe grisea assessed as bleaching of hyphae at 200 ug/ml after 5 days by electron microscopy; assay type: functional, organism-based
# Method in brief: as §1
# [23] = system: Penicillium italicum; test: microbe, parasite or virus in culture; assay type: functional; settings: ATCC 48952, 120 h, read-out: GI; remark: listed apart in the source
# [24] = system: Botrytis cinerea; test: Antifungal activity against Botryotinia fuckeliana assessed as increased quantities of material in immediate layer of cell wall at 200 ug/ml after 5 days by electron microscopy; assay type: functional, organism-based
# [25] = system: Trichoderma harzianum; test: Antifungal activity against Trichoderma harzianum (Pers.)-Tul assessed as color variation of hyphae at 200 ug/ml after 5 days by electron microscopy; assay type: functional, organism-based
# Method in brief: as §1
# [26] = system: Berkeleyomyces basicola; test: microbe, parasite or virus in culture; assay type: functional; settings: 120 h, read-out: GI; remark: listed apart in the source
# [27] = system: Botrytis cinerea; test: microbe, parasite or virus in culture; assay type: functional; settings: 120 h, read-out: GI; remark: listed apart in the source
# [28] = system: Penicillium crustosum; test: microbe, parasite or virus in culture; assay type: functional; settings: 120 h, read-out: GI; remark: listed apart in the source
# [29] = system: Sclerotinia minor; test: microbe, parasite or virus in culture; assay type: functional; settings: 120 h, read-out: GI
# [30] = system: Botrytis cinerea; test: microbe, parasite or virus in culture; assay type: functional; settings: 120 h, read-out: GI; remark: listed apart in the source
# [31] = system: Sclerotinia minor; test: microbe, parasite or virus in culture; assay type: functional; settings: 120 h, read-out: GI; remark: listed apart in the source
# [32] = system: Botrytis cinerea; test: microbe, parasite or virus in culture; assay type: functional; settings: 120 h, read-out: GI; remark: listed apart in the source
SMILES,inhibition of growth at 100 µg/mL [1] [%],inhibition of growth at 10 µg/mL [3] [%],inhibition of growth at 100 µg/mL [4] [%],inhibition of growth at 200 µg/mL [5] [%],inhibition of growth at 200 µg/mL [7] [%],inhibition of growth at 100 µg/mL [8] [%],inhibition of growth at 200 µg/mL [9] [%],inhibition of growth at 200 µg/mL [10] [%],inhibition of growth at 200 µg/mL [11] [%],inhibition of growth at 100 µg/mL [12] [%],inhibition of growth at 200 µg/mL [13] [%],inhibition of growth at 100 µg/mL [14] [%],inhibition of growth at 50 µg/mL [20] [%],inhibition of growth at 10 µg/mL [21] [%],inhibition of growth at 100 µg/mL [23] [%],inhibition of growth at 200 µg/mL [26] [%],inhibition of growth at 100 µg/mL [27] [%],inhibition of growth at 100 µg/mL [28] [%],inhibition of growth at 200 µg/mL [30] [%],inhibition of growth at 50 µg/mL [32] [%],other results
Cc1nn(C)c2c1sc1nncn12,20.5,12.2,0,0,0,0,10,59.1,0,0,23.4,0,13,10.8,0,0,28.8,0,65.4,14.6,Activity [2]: Active; Activity [6]: Active; Activity [15]: Active; Activity [16]: inactive; Activity [17]: Active; Activity [18]: Active; Activity [19]: Active; Activity [22]: Active; Activity [24]: Active; Activity [25]: Active; inhibition of growth at 200 µg/mL [29]: 0%; inhibition of growth at 100 µg/mL [31]: 0%
Cc1cccc2sc3nncn3c12 [TRICYCLAZOLE],62.3,0,40.1,60,50.2,0,95,94,70.4,20.2,0,20,24.1,0,20.1,66.6,29.6,80.3,77.8,8.3,inhibition of growth at 200 µg/mL [29]: 0%; inhibition of growth at 100 µg/mL [31]: 0%
Cn1ncc2sc3nncn3c21,24,3,,,,,,43.4,,,,,8.2,0,,,19.3,,32.2,4,
